Data reported in ChEMBL document CHEMBL3120060, “Synthesis, in vitro anticancer evaluation and in silico studies of novel imidazo[2,1-b]thiazole derivatives bearing pyrazole moieties” (2014).

Tests used:
Assay type in all cases: functional
T47D = assay: Cytotoxicity against human T47D cells assessed as cell growth at 10 uM after 48 hrs by SRB assay; conditions: read-out: Activity
How it was run: (§1)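 NCI-60 single-dose screen at 10^-5 M. Adherent lines are grown in RPMI 1640 with 5% FBS and 2 mM L-glutamine, seeded at 5000–40,000 cells/well by doubling time, and preincubated 24 h at 37 °C in 5% CO2. Drug is added from DMSO stock diluted in medium, then 48 h. Cells are fixed in cold TCA (final 10%) for 60 min and stained with 0.4% SRB in 1% acetic acid. Growth is expressed as % of untreated control using time-zero plates.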

CAKI-1 = assay: Cytotoxicity against human CAKI-1 cells assessed as cell growth at 10 uM after 48 hrs by SRB assay; conditions: CAKI-1, 48 h, read-out: Activity
How it was run: (§2)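 NCI-60 single-dose screen. Cell lines grown in RPMI 1640 with 5% FBS and 2 mM L-glutamine, plated at 5000–40,000 cells/well according to doubling time, then preincubated 24 h at 37 °C in 5% CO2. Compounds dissolved in DMSO, tested at 10^-5 M for 48 h. Adherent cells fixed with cold TCA (10% final) and stained with 0.4% SRB in 1% acetic acid. Growth expressed as percent of untreated control.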

HL-60(TB) = assay: Cytotoxicity against human HL-60(TB) cells assessed as cell growth at 10 uM after 48 hrs by SRB assay; conditions: HL-60, 48 h, read-out: Activity
How it was run: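 NCI-60 single-dose screen: cells grown in RPMI 1640 with 5% FBS and 2 mM L-glutamine, plated at 5000–40,000 cells/well, preincubated 24 h at 37 °C, 5% CO2. Compound dissolved in DMSO, tested at 10^-5 M for 48 h. Cells TCA-fixed, sulforhodamine B stained. Growth expressed as percent of untreated control, referenced to time-zero plates.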

SK-MEL-28 = assay: Cytotoxicity against human SK-MEL-28 cells assessed as cell growth at 10 uM after 48 hrs by SRB assay; conditions: SK-MEL-28, 48 h, read-out: Activity; how it was run: as §2
UACC-62 = assay: Cytotoxicity against human UACC62 cells assessed as cell growth at 10 uM after 48 hrs by SRB assay; conditions: UACC-62, 48 h, read-out: Activity; how it was run: as §1
Malme-3M = assay: Cytotoxicity against human MALME-3M cells assessed as cell growth at 10 uM after 48 hrs by SRB assay; conditions: read-out: Activity; how it was run: as §2
A498 = assay: Cytotoxicity against human A498 cells assessed as cell growth at 10 uM after 48 hrs by SRB assay; conditions: A498, 48 h, read-out: Activity; how it was run: as §2
COLO 205 = assay: Cytotoxicity against human COLO205 cells assessed as cell growth at 10 uM after 48 hrs by SRB assay; conditions: COLO 205, 48 h, read-out: Activity; how it was run: as §2
DU-145 = assay: Cytotoxicity against human DU145 cells assessed as cell growth at 10 uM after 48 hrs by SRB assay; conditions: DU-145, 48 h, read-out: Activity; how it was run: as §2
K562 = assay: Cytotoxicity against human K562 cells assessed as cell growth at 10 uM after 48 hrs by SRB assay; conditions: K562, 48 h, read-out: Activity; how it was run: as §2
[1] = Cytotoxicity against human UACC257 cells assessed as cell growth at 10 uM after 48 hrs by SRB assay; conditions: UACC-257, 48 h, read-out: Activity; how it was run: as §1
[2] = Cytotoxicity against human Hs578T cells assessed as cell growth at 10 uM after 48 hrs by SRB assay; conditions: Hs-578T, read-out: Activity; how it was run: as §2
SN12C = assay: Cytotoxicity against human SN12C cells assessed as cell growth at 10 uM after 48 hrs by SRB assay; conditions: read-out: Activity; how it was run: as §2
NCI-H226 = assay: Cytotoxicity against human NCI-H226 cells assessed as cell growth at 10 uM after 48 hrs by SRB assay; conditions: NCI-H226, 48 h, read-out: Activity; how it was run: as §2
KM12 = assay: Cytotoxicity against human KM12 cells assessed as cell growth at 10 uM after 48 hrs by SRB assay; conditions: KM12, 48 h, read-out: Activity; how it was run: as §2
OVCAR-3 = assay: Cytotoxicity against human OVCAR3 cells assessed as cell growth at 10 uM after 48 hrs by SRB assay; conditions: OVCAR-3, 48 h, read-out: Activity; how it was run: as §2
LOX IMVI = assay: Cytotoxicity against human LOXIMVI cells assessed as cell growth at 10 uM after 48 hrs by SRB assay; conditions: read-out: Activity; how it was run: as §2
SNB-19 = assay: Cytotoxicity against human SNB19 cells assessed as cell growth at 10 uM after 48 hrs by SRB assay; conditions: SNB-19, 48 h, read-out: Activity; how it was run: as §2
[3] = Cytotoxicity against human NCI-ADR-RES cells assessed as cell growth at 10 uM after 48 hrs by SRB assay; conditions: read-out: Activity; how it was run: as §2
MDA-MB-435 = assay: Cytotoxicity against human MDA-MB-435 cells assessed as cell growth at 10 uM after 48 hrs by SRB assay; conditions: MDA-MB-435, 48 h, read-out: Activity; how it was run: as §2
A549 = assay: Cytotoxicity against human A549 cells assessed as cell growth at 10 uM after 48 hrs by SRB assay; conditions: A549, 48 h, read-out: Activity; how it was run: as §2
ACHN = assay: Cytotoxicity against human ACHN cells assessed as cell growth at 10 uM after 48 hrs by SRB assay; conditions: read-out: Activity; how it was run: as §2
SK-MEL-2 = assay: Cytotoxicity against human SK-MEL-2 cells assessed as cell growth at 10 uM after 48 hrs by SRB assay; conditions: SK-MEL-2, 48 h, read-out: Activity; how it was run: as §2
NCI-H322M = assay: Cytotoxicity against human NCI-H322M cells assessed as cell growth at 10 uM after 48 hrs by SRB assay; conditions: read-out: Activity; how it was run: as §2
[4] = Cytotoxicity against human OVCAR5 cells assessed as cell growth at 10 uM after 48 hrs by SRB assay; conditions: OVCAR-5, 48 h, read-out: Activity; how it was run: as §2
OVCAR-8 = assay: Cytotoxicity against human OVCAR8 cells assessed as cell growth at 10 uM after 48 hrs by SRB assay; conditions: OVCAR-8, 48 h, read-out: Activity; how it was run: as §2
PC-3 = assay: Cytotoxicity against human PC3 cells assessed as cell growth at 10 uM after 48 hrs by SRB assay; conditions: PC-3, 48 h, read-out: Activity; how it was run: as §2
HOP-92 = assay: Cytotoxicity against human HOP92 cells assessed as cell growth at 10 uM after 48 hrs by SRB assay; conditions: HOP-92, 48 h, read-out: Activity; how it was run: as §2
RXF 393 = assay: Cytotoxicity against human RXF393 cells assessed as cell growth at 10 uM after 48 hrs by SRB assay; conditions: RXF 393, 48 h, read-out: Activity; how it was run: as §2
NCI-H522 = assay: Cytotoxicity against human NCI-H522 cells assessed as cell growth at 10 uM after 48 hrs by SRB assay; conditions: NCI-H522, 48 h, read-out: Activity; how it was run: as §2
SF-295 = assay: Cytotoxicity against human SF295 cells assessed as cell growth at 10 uM after 48 hrs by SRB assay; conditions: SF-295, 48 h, read-out: Activity; how it was run: as §2

Structure (SMILES) | growth at 10 µM (T47D) | growth at 10 µM (CAKI-1) | growth at 10 µM (HL-60(TB)) | growth at 10 µM (SK-MEL-28) | growth at 10 µM (UACC-62) | growth at 10 µM (Malme-3M) | growth at 10 µM (A498) | growth at 10 µM (COLO 205) | growth at 10 µM (DU-145) | growth at 10 µM (K562) | growth at 10 µM [1] | growth at 10 µM [2] | growth at 10 µM (SN12C) | growth at 10 µM (NCI-H226) | growth at 10 µM (KM12) | growth at 10 µM (OVCAR-3) | growth at 10 µM (LOX IMVI) | growth at 10 µM (SNB-19) | growth at 10 µM [3] | growth at 10 µM (MDA-MB-435) | other results
CC1=NN(c2cn3c(-c4ccc(C)cc4)csc3n2)C(=O)C1 | 80.6% | 84.5% | 110% | 98.5% | 74.1% | 107% | 99.2% | 106% | 113% | 80.5% | 100% | 109% | 96.4% | 89.7% | 104% | 110% | 93% | 100% | 99.3% | 83.6% | growth at 10 µM (A549): 98.3%; growth at 10 µM (ACHN): 96.9%; growth at 10 µM (SK-MEL-2): 114%; growth at 10 µM (NCI-H322M): 105%; growth at 10 µM [4]: 124%; growth at 10 µM (OVCAR-8): 102%; growth at 10 µM (PC-3): 75.3%; growth at 10 µM (HOP-92): 65.5%; growth at 10 µM (RXF 393): 95.9%; growth at 10 µM (NCI-H522): 88.9%
Cc1ccc(-c2csc3nc(N4NC(=O)CC4=O)cn23)cc1 | 85.7% | 90.1% | 107% | 102% | 91.8% | 118% | 98% | 107% | 118% | 94.7% | 109% | 107% | 104% | 94.4% | 115% | 113% | 96.9% | 102% | 108% | 90% | growth at 10 µM (A549): 102%; growth at 10 µM (ACHN): 90.5%; growth at 10 µM (SK-MEL-2): 116%; growth at 10 µM (NCI-H322M): 108%; growth at 10 µM [4]: 108%; growth at 10 µM (OVCAR-8): 99.3%; growth at 10 µM (PC-3): 87.3%; growth at 10 µM (HOP-92): 75.1%; growth at 10 µM (RXF 393): 101%; growth at 10 µM (NCI-H522): 95.9%; growth at 10 µM (SF-295): 91.2%
O=C1CN2C(c3ccccc3)=CSC2=N1 | 84.4% | 78.7% | 114% | 105% | 90.3% | 102% | 111% | 102% | 112% | 88.8% | 103% | 103% | 91.5% | 102% | 111% | 111% | 89.4% | 99.7% | 99.6% | 95.1% | growth at 10 µM (A549): 98.3%; growth at 10 µM (ACHN): 97.9%; growth at 10 µM (SK-MEL-2): 114%; growth at 10 µM (NCI-H322M): 116%; growth at 10 µM [4]: 113%; growth at 10 µM (OVCAR-8): 97.9%; growth at 10 µM (PC-3): 82.4%; growth at 10 µM (HOP-92): 78%; growth at 10 µM (RXF 393): 102%; growth at 10 µM (NCI-H522): 94.3%
O=C1CC(=O)N(c2cn3c(-c4ccccc4)csc3n2)N1 | 82.7% | 75.9% | 120% | 96.4% | 85% | 141% | 78.4% | 100% | 106% | 94.2% | 97.6% | 101% | 92.2% | 90% | 101% | 99% | 86.9% | 91% | 94.3% | 99.9% | growth at 10 µM (A549): 92.9%; growth at 10 µM (ACHN): 81.5%; growth at 10 µM (SK-MEL-2): 102%; growth at 10 µM (NCI-H322M): 98.1%; growth at 10 µM [4]: 104%; growth at 10 µM (OVCAR-8): 89.8%; growth at 10 µM (PC-3): 76.4%; growth at 10 µM (HOP-92): 63.5%; growth at 10 µM (RXF 393): 89.7%; growth at 10 µM (NCI-H522): 74.9%
